This is an account of results in article PMC4153964 (Drugs in R&D, 2014).

The conditions of data set [1]: cited from earlier work.
The format of data set [2] is in vivo, healthy Korean male volunteers. The note with it: for Pharmacokinetic effect on the co-administered drug: steady-state gemigliptin 50 mg, single-dose glimepiride 4 mg. In outline:
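Randomized open-label crossover. Oral gemigliptin 50 mg once daily for 6 days with glimepiride 4 mg co-administered on day 7, versus single glimepiride 4 mg. Heparinized plasma was sampled to 24 h (days 6–7 at 0–14 h, day 8 at 0 h). LC–MS/MS; LLOQ 0.5 ng/mL gemigliptin, 1 ng/mL glimepiride. Non-compartmental AUC by linear-up/log-down trapezoidal method. Log-transformed GMRs with 90 % CI from mixed-effects ANOVA.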

The conditions of data set [3]: cited from earlier work; for t max: oral.
The nature of data set [4]: Tolerability assessments. It counts as in vivo, healthy Korean male volunteers. The gist of the method:
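Subjects receiving more than one dose were included. Medical staff monitored adverse events after dosing. Vital signs were taken seated after ≥5 min rest. 12-lead ECG was recorded before blood sampling. Physical examinations were done, and hematology, biochemistry and urinalysis were drawn after >8 h fasting. Investigators judged abnormal findings for clinical significance and relation to study drug.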

The conditions of data set [5]: cited from earlier work. This is another data set of the same source.
Data set [6] has as its system cytochrome P450 (CYP). The settings on record: cited from earlier work.
The conditions of data set [7]: stated as known, no reference given; cited from earlier work.
Setting [8] is: glimepiride 4 mg + gemigliptin 50 mg, day 7.
Where [9] appears, read: glimepiride 4 mg single dose only.
Setting [10] is: plasma, glimepiride 4 mg single dose only.
Where [11] appears, read: another study, subjects all Caucasian.
[12] abbreviates: single-dose 4 mg, healthy volunteers, ref Malerczyk et al. [20].
Where [13] appears, read: single ascending-dose study, healthy volunteers, 50–400 mg.

Like-named read-outs stand apart in the source and are kept apart here.

In the case of `N[C@@H](CC(=O)N1CCn2c(nnc2C(F)(F)F)C1)Cc1cc(F)c(F)cc1F` [sitagliptin], in data set [1], the “effect on the pharmacokinetics of glyburide” value is recorded as “does not affect the pharmacokinetics of glyburide”.

Take `CCC1=C(C)CN(C(=O)NCCc2ccc(S(=O)(=O)NC(=O)NC3CCC(CO)CC3)cc2)C1=O` (stereo not drawn) [M1]: the “t max, median (min–max)” value in data set [2] (setting [8]) was 4.0 (3.0–6.0) h. Also, the “t max, median (min–max)” value in data set [2] (setting [9]) is given as 4.0 (3.0–6.0) h. In addition, in data set [2] (setting [10]), the “AUClast, mean (SD)” value is listed as 189.88 (52.77) ng · h/mL and the “C max, mean (SD)” value is listed as 28.26 (8.40) ng/mL.

In general, half-life refers to the time in which the quantity being followed falls by half. With `CCC1=C(C)CN(C(=O)NCCc2ccc(S(=O)(=O)NC(=O)N[C@H]3CC[C@H](C)CC3)cc2)C1=O` [Glimepiride], the “t max, median (min–max)” value in data set [2] (setting [8]) is listed as 3.0 (2.0–5.0) h; in data set [2] (setting [9]) it was 4.0 (2.0–5.0) h. The “Pharmacokinetic effect on the co-administered drug” value in data set [2] is on record as “no pharmacokinetic effects on steady-state gemigliptin”. The accumulation result in data set [3] (after multiple dosing) is “without accumulation”; in data set [3] (multiple doses, 1 day vs 7 days, T2DM patients), “does not accumulate”. In addition, the oral absorption result in data set [3] (after oral administration) is reported as “completely absorbed”. For the same molecule, the “AUClast (geometric mean)” value in data set [3] (setting [11]) is given as 8,753 ng · h/mL. Moreover, the “geometric C max mean” value in data set [3] (setting [11]) was 1,084 ng/mL. Moreover, in data set [3], the half-life is < 5 h. The t max in data set [3] (T2DM patients) is 2.4 to 3.75 h; in data set [3] (healthy volunteers) it was 0.7 to 2.8 h. Moreover, the “mean AUC” value in data set [3] (setting [12]) was 1,297 μg/L · h. Also, the “mean C max” value in data set [3] (setting [12]) is 307.8 µg/L.

Regarding `CC#CCn1c(N2CCC[C@@H](N)C2)nc2c1c(=O)n(Cc1nc(C)c3ccccc3n1)c(=O)n2C` [linagliptin], the “pharmacokinetics on coadministration of linagliptin and glyburide” value in data set [1] (linagliptin 5 mg/day × 6 days, glyburide single-dose 1.75 mg) is reported as “not affected”.

Broadly, the AUC is concentration integrated over time. The low end stands for low exposure, the high end for high exposure. As a reminder, the Cmax is the highest concentration seen after dosing. As to `N[C@@H](CC(=O)N1CCc2c(nc(C(F)(F)F)nc2C(F)(F)F)C1)CN1CC(F)(F)CCC1=O` [Gemigliptin], the t max was 1.5 h in data set [2] (male, human, plasma, oral, 50 mg, t max,ss, median (min–max), plasma, day 6, gemigliptin 50 mg once daily only) and 30 to 306 min in data set [5] (setting [13]). The molecule further had an AUC in data set [2] (male, human, plasma, po, 50 mg) of 798 ng·h/mL. Further, the Cmax in data set [2] (male, human, plasma, po, 50 mg, C max,ss, mean (SD), plasma, day 6, gemigliptin 50 mg once daily only, oral) is 80.2 ng/mL. The “Pharmacokinetic effect on the co-administered drug” value in data set [2] is given as “nor did gemigliptin affect the pharmacokinetics of single-dose glimepiride”. For the same molecule, in data set [4] (repeated gemigliptin dosing, 50 mg/day, 23 participants), the “Adverse events during dosing (events and participants)” value is listed as “six AEs occurred in four participants”. Besides, the “Adverse events considered possibly related to the study drug” value in data set [4] (rhinorrhea, constipation, and headache) is “three AEs in three participants were considered possibly related to the study drug”. Further, the half-life in data set [5] (day 1 of a previous study using 24 h sampling) was 7.4 to 9.3 h; in data set [5] (previous multiple-dose study), “approximately 17 h”; in data set [5] (previously reported by multiple-dose studies, sampling ≤72 h after the last dose), 16.6 to 20.1 h. Further, in data set [5] (previous multiple-dose study), the accumulation result is reported as “accumulation was reported”. For the same molecule, the “mean t ½” value in data set [5] (setting [13]) is 16.7 to 21.3 h. Also, in data set [6] (gemigliptin and its metabolites, preclinical studies, ref Gemigliptin IB version 6.0, September 2012), the “inhibitory or induction potential” value is on record as “very low”. Besides, in data set [6] (preclinical studies, ref Gemigliptin IB version 6.0, September 2012), the major metabolic route entry is reported as “via cytochrome P450 (CYP) 3A4”. For the same molecule, the effects on cytochromes result in data set [6] (stated as known, no reference given) is “no significant effects on cytochromes”. Moreover, in data set [7], the protein binding entry was “no strong protein-binding characteristics”.

On to `OC(Cn1cncn1)(Cn1cncn1)c1ccc(F)cc1F` [fluconazole], for which the “effect on plasma concentrations of glimepiride” value in data set [1] is given as “increase plasma concentrations of glimepiride”.
